The values below come from ChEMBL document CHEMBL4765453, “Phenanthrolinic analogs of quinolones show antibacterial activity against M. tuberculosis” (Eur J Med Chem, 2020).

The term MIC90 denotes the lowest concentration that inhibits either 90% of growth or 90% of the strains tested, depending on the study.

Structures are written as SMILES. In brackets after ≈: the same amount, converted by molar mass. Activity calls are given as the source filed them. The calls are words filed in the database; no cut-off is given here.

For data set [1], the system named is Mycolicibacterium aurum. Put plainly: Antibacterial activity against Mycobacterium aurum measured after 7 days by resazurin microtiter assay. As to conditions: 168 h, time 7 day. It is filed as functional. The method, boiled down: (§1)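 Resazurin microtiter assay with two-fold drug dilutions in complete 7H9 broth. Exponential-phase cells are diluted to a final OD600 of 0.005 in 7H9 without Tween. Incubation is 7 days at 37°C, then 0.01% resazurin is added and plates are held 24 h more. MIC is the lowest concentration preventing the blue-to-pink change. Each MIC is determined three times in duplicate experiments.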

The subject of data set [2] is Mycobacterium tuberculosis. Briefly: Antitubercular activity against Mycobacterium tuberculosis H37Rv infected in human macrophages assessed as intracellular bacterial load at 4 times MIC measured after 6 days (reference value: 5.57 to 6.43 logCFU/ml). It is filed as functional, Macrophage. The following applies: time 6 day.
Data set [3] concerns Escherichia coli ATCC 25922. Put plainly: Inhibition of DNA gyrase in Escherichia coli ATCC 25922 assessed as elongation of bacterial cells at 2.5 ug/ml measured after 1.5 hrs by DAPI/FM 4-64 staining based confocal fluorescence microscopic analysis. The following applies: dose 2.5 µg/ml. The method, boiled down:
(§2)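 E. coli ATCC 25922 is grown in LB, and exponential cultures are treated 1.5 h at 37°C. Cells are washed in PBS, fixed 10 min in 4% PFA, and stained 20 min at room temperature with 2 µg/mL DAPI plus 1 µg/mL FM 4-64. Imaging is by confocal microscopy with a 60x oil objective.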

Data set [4] deals with Mycolicibacterium smegmatis. Put plainly: Inhibition of DNA gyrase in Mycobacterium smegmatis assessed as elongation of bacterial cells at 2.5 ug/ml measured after 6 hrs by DAPI/FM 4-64 staining based confocal fluorescence microscopic analysis. The following applies: dose 2.5 µg/ml. An outline of the steps:
(§3)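 M. smegmatis is grown in 7H9, and exponential cultures are treated 6 h at 37°C. Cells are fixed 10 min in 4% PFA in PBS and stained 20 min at room temperature with 2 µg/mL DAPI and 1 µg/mL FM 4-64. Imaging is by confocal microscopy with a 60x oil objective.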

Data set [5] concerns Mycolicibacterium smegmatis. Briefly: Inhibition of DNA gyrase in Mycobacterium smegmatis assessed as segmentation of bacterial cells at 2.5 ug/ml measured after 6 hrs by DAPI/FM 4-64 staining based confocal fluorescence microscopic analysis. The following applies: dose 2.5 µg/ml. The method, boiled down: as §3
In data set [6] the test system is Mycolicibacterium smegmatis. Put plainly: Antibacterial activity against Mycobacterium smegmatis measured after 7 days by resazurin microtiter assay. As to conditions: 168 h, time 7 day. It is filed as functional. An outline of the steps:
as §1
For orientation: Resazurin is reduced to fluorescent resorufin, in cell work by metabolically active cells.

Data set [7] in a line: Solubility of compound in water. It is filed as physicochemical. The following applies: buffer.
For data set [8], the system named is Pseudomonas aeruginosa. Put plainly: Antibacterial activity against Pseudomonas aeruginosa measured after 7 days by resazurin microtiter assay. The following applies: 168 h, time 7 day. It is filed as functional.
For data set [9], the system named is Mycobacterium tuberculosis. Put plainly: Antitubercular activity against Mycobacterium tuberculosis XDR measured after 7 days by resazurin microtiter assay. It is filed as functional. The following applies: 168 h, time 7 day. An outline of the steps: as §1
The subject of data set [10] is Escherichia coli ATCC 25922. Put plainly: Inhibition of DNA gyrase in Escherichia coli ATCC 25922 assessed as appearance of filamentous bacterial cells at 2.5 ug/ml measured after 1.5 hrs by DAPI/FM 4-64 staining based confocal fluorescence microscopic analysis. The following applies: dose 2.5 µg/ml. The method, boiled down: as §2
Data set [11] has as its system Mycobacterium tuberculosis. Briefly: Antitubercular activity against Mycobacterium tuberculosis H37Rv infected in human macrophages assessed as intracellular bacterial load at 0.5 MIC measured after 6 days (reference value: 5.57 to 6.43 logCFU/ml). It is filed as functional, Macrophage. As to conditions: time 6 day.
The subject of data set [12] is Mycobacterium marinum. Put plainly: Antibacterial activity against Mycobacterium marinum measured after 7 days by resazurin microtiter assay. It is filed as functional. The following applies: 168 h, time 7 day. The method, boiled down: as §1
Data set [13] relates to Macrophage. Put plainly: Cytotoxicity against human macrophages assessed as reduction in cell viability measured after 6 days by Celltiter-glo assay. It is filed as cell-based. The following applies: human, macrophage, 144 h; time 6 day. The method, boiled down:
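Infected human macrophages, with or without drug, are incubated 6 days. Viability is checked by visual inspection and by CellTiter-Glo ATP luminescence.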

The test system of data set [14] is Klebsiella aerogenes. Put plainly: Antibacterial activity against Enterobacter aerogenes measured after 7 days by resazurin microtiter assay. It is filed as functional. As to conditions: 168 h, time 7 day.
Data set [15] relates to Mycobacterium tuberculosis. Put plainly: Antitubercular activity against Mycobacterium tuberculosis H37Rv infected in human macrophages assessed as intracellular bacterial load at MIC measured after 6 days (reference value: 5.57 to 6.43 logCFU/ml). It is filed as functional, Macrophage. As to conditions: time 6 day.
The subject of data set [16] is Mycobacterium tuberculosis. Briefly: Antitubercular activity against Mycobacterium tuberculosis H37Rv measured after 7 days by resazurin microtiter assay. It is filed as functional. The following applies: 168 h, time 7 day. The method, boiled down:
as §1

Data set [17] deals with Acinetobacter baumannii. Put plainly: Antibacterial activity against Acinetobacter baumannii measured after 7 days by resazurin microtiter assay. The following applies: 168 h, time 7 day. It is filed as functional.
Data set [18] has as its system Enterobacter cloacae. Put plainly: Antibacterial activity against Enterobacter cloacae measured after 7 days by resazurin microtiter assay. It is filed as functional. As to conditions: 168 h, time 7 day.
In data set [19] the test system is Klebsiella pneumoniae. Put plainly: Antibacterial activity against Klebsiella pneumoniae measured after 7 days by resazurin microtiter assay. It is filed as functional. The following applies: 168 h, time 7 day.
Data set [20] relates to Escherichia coli ATCC 25922. Briefly: Inhibition of DNA gyrase in Escherichia coli ATCC 25922 assessed as change in DNA morphology at 2.5 ug/ml measured after 1.5 hrs by DAPI/FM 4-64 staining based confocal fluorescence microscopic analysis. The following applies: dose 2.5 µg/ml. An outline of the steps: as §2
Data set [21] has as its system Staphylococcus aureus. Put plainly: Antibacterial activity against Staphylococcus aureus measured after 7 days by resazurin microtiter assay. It is filed as functional. The following applies: 168 h, time 7 day.
Data set [22] has as its system Mycobacterium tuberculosis. Put plainly: Antitubercular activity against Mycobacterium tuberculosis H37Rv infected in human macrophages assessed as intracellular bacterial load at 2 times MIC measured after 6 days (reference value: 5.57 to 6.43 logCFU/ml). It is filed as functional, Macrophage. The following applies: time 6 day.
Data set [23] relates to Vero. Put plainly: Cytotoxicity against African green monkey Vero cells assessed as reduction in cell viability measured after 24 to 48 hrs by Celltiter-glo assay. It is filed as cell-based, Chlorocebus sabaeus. The following applies: chlorocebus sabaeus, vero; time 24-48 hrs. An outline of the steps:
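Vero cells are grown in DMEM with 10% FBS and seeded at 25000 cells/well. Compound is added at 1% final DMSO, with 24 and 48 h incubation. ATP is read by CellTiter-Glo luminescence. IC50 is the concentration giving a 50% drop in ATP signal versus the DMSO control.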
(In ATP-based viability assays light output follows the ATP content of the culture.)

Data set [24] deals with Escherichia coli ATCC 25922. Briefly: Inhibition of DNA gyrase in Escherichia coli ATCC 25922 assessed as elongation of bacterial cells at 2 ug/ml measured after 1.5 hrs by DAPI/FM 4-64 staining based confocal fluorescence microscopic analysis. The following applies: dose 2.0 µg/ml. The method, boiled down:
as §2

The subject of data set [25] is Mycolicibacterium smegmatis. Briefly: Inhibition of DNA gyrase in Mycobacterium smegmatis assessed as elongation of bacterial cells at 2 ug/ml measured after 6 hrs by DAPI/FM 4-64 staining based confocal fluorescence microscopic analysis. The following applies: dose 2.0 µg/ml. An outline of the steps:
as §3

Data set [26] has as its system Mycolicibacterium smegmatis. Put plainly: Inhibition of DNA gyrase in Mycobacterium smegmatis assessed as segmentation of bacterial cells at 2 ug/ml measured after 6 hrs by DAPI/FM 4-64 staining based confocal fluorescence microscopic analysis. As to conditions: dose 2.0 µg/ml. The method, boiled down: as §3

`Cn1cc(C(=O)O)c(=O)c2cc([N+](=O)[O-])c3cccnc3c21`: the MIC90 was 11.2 µM (≈ 3.35 µg/mL) in data set [1]; 11.2 µM (≈ 3.35 µg/mL) in data set [6]; > 100 µM in [8]; 2.64 µM (≈ 0.79 µg/mL) in data set [9]; 0.7 µM (≈ 0.209 µg/mL) in data set [12]; 44.7 µM (≈ 13.4 µg/mL) in data set [14]. Moreover, the MIC90 in [16] was 2.64 µM (≈ 0.79 µg/mL); in data set [17], > 100 µM; in data set [18] it was > 275 µM; in data set [19], > 275 µM; in data set [21] it was 22.4 µM (≈ 6.69 µg/mL). Moreover, the Activity in [2] is 3.01 log10CFU/ml; in [11] it was 3.78 log10CFU/ml; in data set [13], “Non-Toxic”; in [15], 3.65 log10CFU/ml; in data set [22] it was 2.77 log10CFU/ml; in [23] it was “Non-Toxic”. Further, the inhibition result in data set [3], in [4], in data set [5], in data set [10] and in [20] was “Active” in each case. For the same compound, the solubility entry in data set [7] is “Insoluble”.

With `CC1COc2c(N3CCN(C)CC3)c(F)cc3c(=O)c(C(=O)O)cn1c23` (stereo unspecified) [OFLOXACIN], the MIC90 was 3.46 µM (≈ 1.25 µg/mL) in data set [1]; 3.46 µM (≈ 1.25 µg/mL) in data set [6]; 6.92 µM (≈ 2.5 µg/mL) in [8]; 27.6 µM (≈ 9.97 µg/mL) in data set [9]; 6.92 µM (≈ 2.5 µg/mL) in data set [12]; 0.22 µM (≈ 0.0795 µg/mL) in [14]. The MIC90 in data set [16] is 1.73 µM (≈ 0.625 µg/mL); in data set [17], 1.73 µM (≈ 0.625 µg/mL); in data set [18], 6.92 µM (≈ 2.5 µg/mL); in [21], 1.73 µM (≈ 0.625 µg/mL). The inhibition entry in [24], in [25] and in [26] was “Active” throughout.
